Assay results from different studies.
Compare with care: the assays were run in different laboratories.
Target: Serine/threonine-protein kinase PAK 4 (PAK4, Homo sapiens, UniProt O96013)

O=C(c1ccc(Nc2ncc(Cl)c(-c3cc4ccccc4s3)n2)cc1)N1CCC(N2CCCC2)CC1  remaining binding (binding; competition with immobilised ligand; 1 µM): 77%
COc1cnc(Nc2cccc(S(N)(=O)=O)c2)nc1N1CCN(c2ccccc2)CC1  remaining binding (binding; competition with immobilised ligand; 1 µM): 95%
C[C@@H](c1cccc(C#N)c1)n1cc(Cl)cc(C(N)=O)c1=N  remaining binding (cell-free assay; competition with immobilised ligand; 1 µM): 100%
N#Cc1ccccc1CSc1nnc2c(n1)[nH]c1ccccc12  remaining binding (binding; competition with immobilised ligand; 10 µM): 87%
C[C@H]1CCN(c2nccc(-c3cnn4ncccc34)n2)C1  remaining binding (binding; 1 µM): 95%
O=C(NCCCN1CCOCC1)c1ccc(Nc2ncc(Cl)c(-c3ccc(Cl)s3)n2)cc1  remaining binding (binding; competition with immobilised ligand; 1 µM): 89%
F[C@@H]1CCN(c2nccc(-c3cnn4ncccc34)n2)C1  remaining binding (binding; 1 µM): 100%
O=C(Nc1c[nH]nc1C(=O)NC1CCNCC1)c1cc(F)cc(F)c1  remaining binding (binding; competition with immobilised ligand; 1 µM): 100%
CN(CCCC(F)(F)F)c1nccc(-c2cnn3ncccc23)n1  remaining binding (binding; 1 µM): 100%
CS(=O)(=O)c1cc(C2(NC(=O)c3cncc4c3cnn4-c3ccc(F)cc3)CC2)ccn1  remaining binding (cell-free assay; competition with immobilised ligand; 1 µM): 100%
CN(C)c1nccc(-c2cnc3ncccn23)n1  remaining binding (binding; 1 µM): 88%
Cc1cnc(Nc2ccc(C(=O)N3CCC(N4CCCC4)CC3)cc2)nc1-c1cc2ccccc2s1  remaining binding (binding; competition with immobilised ligand; 1 µM): 70%
CN(c1nccc(-c2cnn3ncccc23)n1)C1CC1  remaining binding (binding; 1 µM): 100%
CN1CCN(c2cnc3c(C4CCN(C(=O)c5ccc(OC(F)(F)F)cc5N)CC4)ncnc3c2)CC1  remaining binding (cell-free assay; competition with immobilised ligand; 1 µM): 91%
CC(C)(C)c1ccc(-c2nc(CBr)nn2-c2cccc(O)c2)cc1  remaining binding (cell-free assay; competition with immobilised ligand; 10 µM): 87%
CCC(=N\O)/C(C)=C/c1ccc(F)cc1  remaining binding (cell-free assay; competition with immobilised ligand; 1 µM): 100%
C[C@@H]1CN(c2ccc3ncc(-c4ccc5[nH]nc(C6CC6)c5c4)n3n2)C[C@H](C)O1  remaining binding (binding; competition with immobilised ligand; 50 nM): 90%
Cn1cc(Cl)c2c(Oc3c(F)cc(Nc4cc(Cl)nc(N)n4)cc3F)ccnc21  remaining binding (cell-free assay; competition with immobilised ligand; 0.1 µM): 100%
N[C@H]1CCN(c2nccc(-c3cnn4ncccc34)n2)C1  remaining binding (binding; 1 µM): 88%
CCC(=O)N[C@@H]1CC[C@H](C(=O)N(C)c2ccc(-c3nc4ccccc4o3)cc2)C1  remaining binding (cell-free assay; competition with immobilised ligand; 1 µM): 100%
CN(C)c1ncc(F)c(-c2cnn3ncccc23)n1  remaining binding (binding; 1 µM): 80%
O=C(NS(=O)(=O)c1ccc(NCC2CCOCC2)c([N+](=O)[O-])c1)c1ccc(N2CCN(Cc3ccc(C(F)(F)F)cc3-c3ccc(Cl)cc3)CC2)cc1Oc1cnc2[nH]ccc2c1  remaining binding (cell-free assay; competition with immobilised ligand; 1 µM): 93%
FC(F)(F)Oc1cccc(-c2cnc3ccc(-c4ccncc4)nn23)c1  remaining binding (cell-free assay; competition with immobilised ligand; 5 µM): 47%
O=C(N1CCS(=O)(=O)CC1)N1C[C@H](c2ccc(OC(F)(F)F)cc2)C[C@H](c2nc(C3CC3)no2)C1  remaining binding (cell-free assay; competition with immobilised ligand; 1 µM): 100%
COc1cnc(Nc2cccc(S(N)(=O)=O)c2)nc1N1CCN(c2ccccc2)C(=O)C1  remaining binding (binding; competition with immobilised ligand; 1 µM): 100%
